According to ChEMBL document CHEMBL4765226, “Identification of a Human Toll-Like Receptor (TLR) 8-Specific Agonist and a Functional Pan-TLR Inhibitor in 2-Aminoimidazoles” (J Med Chem, 2016):
Activity calls are given as the source filed them. No cut-off for these calls is given here.

What follows are molecules tested against T1, Toll-like receptor 8 (Homo sapiens) (UniProt Q9NR97) (assay: Agonist activity at TLR8 in human PBMC cells assessed as induction of TNFalpha production incubated for 16 hrs by immunoassay). Conditions: filed as agonist.
T1 sequence (whole entry): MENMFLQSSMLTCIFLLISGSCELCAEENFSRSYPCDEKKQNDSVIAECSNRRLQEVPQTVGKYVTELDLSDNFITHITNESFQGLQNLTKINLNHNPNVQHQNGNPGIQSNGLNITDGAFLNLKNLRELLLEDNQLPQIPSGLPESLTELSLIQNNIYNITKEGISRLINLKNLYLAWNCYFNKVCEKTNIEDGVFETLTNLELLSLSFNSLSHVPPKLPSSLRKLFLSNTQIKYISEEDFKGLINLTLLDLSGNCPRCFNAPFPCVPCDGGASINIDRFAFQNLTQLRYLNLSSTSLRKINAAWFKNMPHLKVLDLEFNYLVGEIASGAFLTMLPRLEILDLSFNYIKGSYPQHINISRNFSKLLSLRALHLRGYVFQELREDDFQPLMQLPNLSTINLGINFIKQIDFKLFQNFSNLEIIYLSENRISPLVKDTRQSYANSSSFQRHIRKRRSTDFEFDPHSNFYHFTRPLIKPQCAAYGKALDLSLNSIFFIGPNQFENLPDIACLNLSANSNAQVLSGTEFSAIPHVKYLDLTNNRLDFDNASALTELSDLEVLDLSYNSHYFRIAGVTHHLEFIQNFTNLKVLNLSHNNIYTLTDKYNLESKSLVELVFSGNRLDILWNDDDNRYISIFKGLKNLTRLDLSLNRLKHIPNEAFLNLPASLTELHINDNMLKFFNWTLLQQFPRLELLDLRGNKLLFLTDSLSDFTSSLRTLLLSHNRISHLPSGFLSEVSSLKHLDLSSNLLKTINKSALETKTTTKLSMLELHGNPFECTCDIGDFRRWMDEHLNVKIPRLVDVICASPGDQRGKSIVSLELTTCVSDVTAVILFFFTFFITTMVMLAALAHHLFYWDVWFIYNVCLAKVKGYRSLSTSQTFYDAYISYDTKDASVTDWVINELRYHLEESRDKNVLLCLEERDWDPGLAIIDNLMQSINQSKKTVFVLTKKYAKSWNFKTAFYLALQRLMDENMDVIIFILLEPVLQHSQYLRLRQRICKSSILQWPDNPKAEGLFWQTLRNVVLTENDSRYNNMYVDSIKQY
Format: cell-based
In short: (§1)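 Fresh human PBMCs isolated from venous blood, plated at 10^5 cells in 100 µL per well and stimulated for 16 h with graded concentrations of compound. Supernatants were collected by centrifugation and assayed in duplicate with a multiplexed cytokine/chemokine magnetic bead array.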
With `CCCCCn1cc(-c2ccc(F)cc2)nc1N` the Activity was “Active”. In the case of `CCCCCn1cc(-c2ccccc2)nc1N`, the Activity is reported as “Active”.

What follows are molecules tested against T1, Toll-like receptor 8 (Homo sapiens) (assay: Agonist activity at TLR8 in human PBMC cells assessed as induction of IL-1beta production incubated for 16 hrs by immunoassay). Conditions: filed as agonist.
Format: cell-based
In short: as §1
For `CCCCCn1cc(-c2ccc(F)cc2)nc1N`, the Activity was “Active”. For `CCCCCn1cc(-c2ccccc2)nc1N`, the Activity was “Active”.

The molecules below were run against T1, Toll-like receptor 8 (Homo sapiens) (assay: Agonist activity at TLR8 in human PBMC cells assessed as induction of IFNgamma production incubated for 16 hrs by immunoassay). Conditions: filed as agonist.
Format: cell-based
In short: as §1
`CCCCCn1cc(-c2ccc(F)cc2)nc1N` was tested, and the Activity was “Active”. For `CCCCCn1cc(-c2ccccc2)nc1N`, the Activity was “Active”.

The molecules below were run against T1, Toll-like receptor 8 (Homo sapiens) (assay: Agonist activity at TLR8 in human PBMC cells assessed as induction of MIP-1beta production incubated for 16 hrs by immunoassay). Conditions: filed as agonist.
Format: cell-based
In short: as §1
For `CCCCCn1cc(-c2ccc(F)cc2)nc1N`, the Activity was “Dose-dependent effect”. In the case of `CCCCCn1cc(-c2ccccc2)nc1N`, the Activity is reported as “Active”.

These molecules were tested against T1, Toll-like receptor 8 (Homo sapiens) (assay: Agonist activity at TLR8 in human polymorphonuclear leucocyte cells assessed as induction of NF-kappaB phosphorylation at p65 subunit measured after 15 mins in presence of 10% FBS by Alexa fluor 647 dye based flow cytometry analysis). Conditions: in the assay text read “PE-Cy7 dye” for “Alexa fluor 647 dye”.
Format: tissue-based
In short: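 Whole human blood with anticoagulant was added to serial compound dilutions in RPMI with 10% FBS and held at 37 °C for 15 min. Samples were lysed and fixed three times, permeabilized in ice-cold methanol for 30 min, then stained on ice for 60 min with anti-NF-κB p65-PECy7, p38MAPK-PE and ERK1/2-AlexaFluor 647. Flow cytometry acquired 100,000 gated events; monocytes and polymorphonuclear cells were gated.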
With `CCCCCn1cc(-c2ccc(F)cc2)nc1N` the Activity was “inactive”. For `CCCCCn1cc(-c2ccccc2)nc1N`, the Activity was “inactive”.

What follows are molecules tested against T2, Toll-like receptor 7 (Homo sapiens) (UniProt Q9NYK1) (assay: Agonist activity at human TLR7 stably expressed in HEK293 cells cotransfected with secreted alkaline phosphatase assessed as induction of NFkappaB activation by quanti-blue SEAP reporter gene based spectrophotometric method). Conditions: not given.
T2 sequence (whole entry): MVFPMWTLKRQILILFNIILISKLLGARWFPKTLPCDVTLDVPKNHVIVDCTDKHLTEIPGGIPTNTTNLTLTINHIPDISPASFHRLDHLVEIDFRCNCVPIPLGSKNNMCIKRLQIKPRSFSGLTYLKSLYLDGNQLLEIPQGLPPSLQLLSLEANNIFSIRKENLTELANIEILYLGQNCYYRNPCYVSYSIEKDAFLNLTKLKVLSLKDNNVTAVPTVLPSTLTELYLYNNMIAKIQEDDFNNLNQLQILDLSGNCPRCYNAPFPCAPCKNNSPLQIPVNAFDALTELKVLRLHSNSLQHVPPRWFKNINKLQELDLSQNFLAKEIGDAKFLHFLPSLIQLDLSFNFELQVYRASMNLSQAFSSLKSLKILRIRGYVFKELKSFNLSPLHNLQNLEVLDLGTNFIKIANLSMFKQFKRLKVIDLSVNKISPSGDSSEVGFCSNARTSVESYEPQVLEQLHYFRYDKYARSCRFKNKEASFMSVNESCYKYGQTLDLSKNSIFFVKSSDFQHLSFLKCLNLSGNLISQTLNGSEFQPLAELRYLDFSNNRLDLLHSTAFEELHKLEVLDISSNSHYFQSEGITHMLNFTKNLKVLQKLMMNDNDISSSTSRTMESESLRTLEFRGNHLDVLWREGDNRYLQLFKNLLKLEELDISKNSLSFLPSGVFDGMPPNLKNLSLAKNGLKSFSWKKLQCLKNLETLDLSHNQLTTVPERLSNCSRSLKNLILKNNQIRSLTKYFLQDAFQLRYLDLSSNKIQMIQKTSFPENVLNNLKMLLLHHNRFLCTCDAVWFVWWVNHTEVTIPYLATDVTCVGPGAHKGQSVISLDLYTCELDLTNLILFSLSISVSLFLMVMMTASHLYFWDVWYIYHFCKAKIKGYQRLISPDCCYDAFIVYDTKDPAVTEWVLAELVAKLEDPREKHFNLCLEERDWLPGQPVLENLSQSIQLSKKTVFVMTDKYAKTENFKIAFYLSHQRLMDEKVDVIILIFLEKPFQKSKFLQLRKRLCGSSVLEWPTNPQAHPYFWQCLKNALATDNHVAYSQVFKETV
Format: cell-based
In short: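 HEK293 cells stably co-transfected with the matching human TLR (2, 3, 4, 5, 7, 8 or 9) and NF-κB/AP-1-driven secreted alkaline phosphatase were kept in selection medium. About 10^5 cells/ml were incubated with graded concentrations of stimulus. sAP was read at 620 nm with a chromogen in detection medium. EC50 came from four-parameter logistic fits on quadruplicates.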
For `CCCCCn1cc(-c2ccc(OC)cc2)nc1N`, the Activity was “inactive”. `CCCCCn1cc(-c2ccccc2C(=O)OC)nc1N` was tested, and the Activity was “inactive”. In the case of `CCCCCn1cc(-c2ccc(C(F)(F)F)cc2)nc1N`, the Activity is reported as “inactive”. `CCCCCn1cc(-c2cccc(C)c2C)nc1N` was tested, and the Activity was “inactive”. For `CCCCCn1cc(-c2ccc3ccccc3c2)nc1N`, the Activity was “inactive”. In the case of `CCCCCn1cc(-c2ccc(C)cc2)nc1N`, the Activity is reported as “inactive”. With `CCCCCn1cc(-c2cccc(F)c2)nc1N` the Activity was “inactive”. `CCCCCn1cc(-c2ccc(N)cc2)nc1N` was tested, and the Activity was “inactive”. `CCCCCn1cc(-c2cc(C)ccc2C)nc1N` was tested, and the Activity was “inactive”. For `CCCCCn1cc(-c2ccc(C(N)=O)cc2)nc1N`, the Activity was “inactive”. `CCCCCn1cc(-c2cccc3ccccc23)nc1N` was tested, and the Activity was “inactive”. In the case of `CCCCCn1cc(-c2ccc(F)cc2C)nc1N`, the Activity is reported as “inactive”. In the case of `CCCCCn1cc(-c2ccc(F)cc2)nc1N`, the Activity is reported as “inactive”. With `CCCCCn1cc(-c2cccc(C(F)(F)F)c2)nc1N` the Activity was “inactive”. In the case of `CCCCCn1cc(-c2ccccc2CO)nc1N`, the Activity is reported as “inactive”. `CCCCCn1cc(-c2ccccc2C(F)(F)F)nc1N` was tested, and the Activity was “inactive”. In the case of `CCCCCn1cc(-c2ccccc2)nc1N`, the Activity is reported as “inactive”. `CCCCCn1cc(-c2ccccc2C)nc1N` was tested, and the Activity was “inactive”. With `CCCCCn1cc(-c2ccccc2F)nc1N` the Activity was “inactive”. In the case of `CCCCCn1cc(-c2ccccc2OC)nc1N`, the Activity is reported as “inactive”. `CCCCCn1c(N)nc(-c2ccccc2)c1-c1ccccc1` was tested, and the Activity was “inactive”. `CCCCCn1cc(-c2ccccc2OCc2ccccc2)nc1N.Cl` was tested, and the Activity was “inactive”. With `CCCCCn1cc(Cc2ccccc2)nc1N` the Activity was “inactive”. For `CCCCCn1cc(-c2ccc(Cl)cc2)nc1N`, the Activity was “inactive”. In the case of `CCCCCn1cc(-c2c(C)noc2C)nc1N`, the Activity is reported as “inactive”. For `CCCCCn1cc(-c2ccccc2O)nc1N`, the Activity was “inactive”. In the case of `CCCCCn1cc(-c2c(C)cccc2C)nc1N`, the Activity is reported as “inactive”. With `CCCCCn1cc(-c2cccnc2)nc1N` the Activity was “inactive”. For `CCCCCn1cc(-c2cccc(OC)c2)nc1N`, the Activity was “inactive”. For `CCCCCn1cc(-c2ccccc2Cl)nc1N`, the Activity was “inactive”. For `CCCCCn1ccnc1N`, the Activity was “inactive”. `CCCCCn1cc(-c2ccc(OC)cc2C)nc1N` was tested, and the Activity was “inactive”. With `CCCCCn1cc(-c2cc(OC)c(OC)c(OC)c2)nc1N` the Activity was “inactive”. For `CCCCCn1cc(-c2ccc(C)cc2C)nc1N`, the Activity was “inactive”. `CCCCCn1cc(CCc2ccccc2)nc1N` was tested, and the Activity was “inactive”. `CCCCCn1c(-c2ccccc2)cnc1N.Cl` was tested, and the Activity was “inactive”. `CCCCCn1cc(-c2cccc(C)c2)nc1N` was tested, and the Activity was “inactive”. With `CCCCCn1cc(-c2cccc(Cl)c2)nc1N` the Activity was “inactive”. For `CCCCCn1cc(-c2cccc(C)c2OC)nc1N`, the Activity was “inactive”. For `CCCCCn1cc(-c2ccc(-c3ccccc3)cc2)nc1N`, the Activity was “inactive”. `CCCCCn1cc(-c2ccc(C(=O)OC)cc2)nc1N` was tested, and the Activity was “inactive”. With `CCCCCn1cc(-c2cccc(OC)c2OC)nc1N` the Activity was “inactive”. For `CCCCCn1cc(-c2ccccc2CC)nc1N`, the Activity was “inactive”.

Each molecule was assayed against T1, Toll-like receptor 8 (Homo sapiens) (assay: Antagonist activity at human TLR8 stably expressed in HEK293 cells cotransfected with secreted alkaline phosphatase assessed as inhibition of compound 1f-induced NFkappaB activation by measuring reduction in SEAP level by quanti-blue SEAP reporter gene based spectrophotometric method). Conditions: filed as antagonist.
Format: cell-based
In short: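 Human TLR8/sAP HEK293 reporter cells were stimulated with 1f at 5 µg/mL in the presence of graded inhibitor concentrations. Reduction of secreted alkaline phosphatase was read spectrophotometrically at 620 nm.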
`CCCCCn1cc(-c2ccccc2OCc2ccccc2)nc1N.Cl` was tested, and the inhibition was “Dose-dependent effect”. `CCCCCn1c(-c2ccccc2)cnc1N.Cl` was tested, and the inhibition was “Dose-dependent effect”.
